In brackets after ≈: the same amount, converted by molar mass.
Key:
Plasmodium falciparum [1] = experiment: Antiplasmodial activity against multidrug-resistant asexual blood stage Plasmodium falciparum K1 strain assessed as reduction in parasite growth after 72 hrs by NBT reagent based LDH assay; type: functional, organism-based; conditions: K1, 72 h
Summary of the method: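 Asexual blood-stage K1 (multidrug-resistant) parasites were read out by the parasite lactate dehydrogenase (pLDH) assay. […] Most individual values varied less than 2× (maximum 3×).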

[2] = AUC (0 to t) in Balb/C mouse at 2 mg/kg, iv by LC-MS/MS analysis; type: ADME, organism-based; set-up: dose 2 mg/kg; conditions: in vivo
Summary of the method: (§1)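 Healthy Balb/c mice dosed i.v. or orally. Parameters come from non-compartmental analysis of compound concentration over time. […] Clearance is blood clearance (CL_b).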

[3] = Aqueous solubility of compound in phosphate buffer saline at pH 6.5 incubated for 20 hrs under shaking condition by shake-flask method based HPLC-DAD analysis; type: physicochemical; conditions: phosphate buffered saline
Summary of the method: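 Equilibrium aqueous solubility was measured at pH 6.5 using a miniaturized shake-flask method.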

[4] = AUC (0 to t) in Balb/C mouse at 5 mg/kg, po by LC-MS/MS analysis; type: ADME, organism-based; set-up: dose 5 mg/kg; conditions: in vivo; summary of the method: as §1
[5] = Cmax in Balb/C mouse at 5 mg/kg, po by LC-MS/MS analysis; type: ADME, organism-based; set-up: route oral, dose 5 mg/kg; conditions: in vivo; summary of the method: as §1
[6] = Terminal half life in Balb/C mouse at 5 mg/kg, po by LC-MS/MS analysis; type: ADME, organism-based; conditions: in vivo, read-out: beta t1/2 (converted)
Summary of the method: (§2)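 Healthy Balb/c mice were given the compound i.v. or orally. Parameters come from non-compartmental analysis: AUC from 0 h to t_last, blood clearance, volume at steady state, terminal half-life, Tmax. Oral bioavailability F is derived from the i.v. and p.o. data.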

[7] = Volume of distribution at steady state in Balb/C mouse at 2 mg/kg, iv by LC-MS/MS analysis; type: ADME, organism-based; conditions: in vivo, read-out: Vdss; summary of the method: as §2
[8] = Clearance in Balb/C mouse blood at 2 mg/kg, iv by LC-MS/MS analysis; type: ADME, organism-based; conditions: whole blood; summary of the method: as §1
[9] = Cmax in Balb/C mouse at 2 mg/kg, iv by LC-MS/MS analysis; type: ADME, organism-based; set-up: route intravenous, dose 2 mg/kg; conditions: in vivo; summary of the method: as §1
[10] = Tmax in Balb/C mouse at 5 mg/kg, po by LC-MS/MS analysis; type: ADME, organism-based; conditions: in vivo; summary of the method: as §2
[11] = Terminal half life in Balb/C mouse at 2 mg/kg, iv by LC-MS/MS analysis; type: ADME, organism-based; conditions: in vivo, read-out: beta t1/2 (converted); summary of the method: as §2
Plasmodium falciparum [12] = experiment: Antiplasmodial activity against multidrug-sensitive asexual blood stage Plasmodium falciparum NF54 strain assessed as reduction in parasite growth after 72 hrs by NBT reagent based LDH assay; type: functional, organism-based; conditions: NF54, 72 h
[13] = Ratio of unbound average drug concentration in Balb/c mouse at 5 mg/kg, po measured at 24 hrs to IC50 for antiplasmodial activity against multidrug-sensitive Plasmodium falciparum NF54 asexual blood stage assessed as reduction in parasite growth after 72 hrs by LDH assay; type: organism-based; conditions: in vivo
[14] = Oral bioavailability in Balb/C mouse at 5 mg/kg by LC-MS/MS analysis; type: ADME, organism-based; conditions: in vivo; summary of the method: as §2
[15] = AUC in Balb/c mouse administered orally; type: ADME; conditions: in vivo, po; summary of the method: as §1
[16] = Terminal half life in Balb/C mouse at 20 mg/kg, po by LC-MS/MS analysis; type: ADME, organism-based; conditions: in vivo, read-out: beta t1/2 (converted); summary of the method: as §2
[17] = Selectivity ratio of IC50 for antiplasmodial activity against luciferase-expressing Plasmodium berghei sporozoites liver stage infected in human HepG2 cells expressing GFP-CD81 fusion protein to IC50 for antiplasmodial activity against multidrug-sensitive Plasmodium falciparum NF54; type: functional
Plasmodium berghei = experiment: Antiplasmodial activity against luciferase-expressing Plasmodium berghei sporozoites liver stage infected in human HepG2 cells expressing GFP-CD81 fusion protein incubated for 48 hrs by luciferase reporter gene based bioluminescence assay; type: functional, organism-based; conditions: HepG2, 48 h
Summary of the method: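 Liver-stage activity was measured in vitro with rodent P. berghei sporozoites. Values are the mean of 3 technical replicates from the luciferase assay; individual values varied less than 2×.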

CHO = experiment: Cytotoxicity against CHO cells assessed as reduction in cell viability by MTT assay; type: cell-based, Cricetulus griseus; conditions: chinese hamster
Summary of the method: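 Cytotoxicity was measured in Chinese hamster ovary (CHO) cells and reported as CC50. The selectivity index is CC50 divided by NF54 IC50.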

Plasmodium falciparum [18] = experiment: Antiplasmodial activity against late stage (IV/V) Plasmodium falciparum NF54 gametocytes at 5 uM incubated for 48 hrs under hypoxia condition by luciferase reporter gene assay relative to control; type: functional
[19] = Ratio of unbound average drug concentration in Balb/c mouse at 20 mg/kg, po measured at 24 hrs to IC50 for antiplasmodial activity against multidrug-sensitive Plasmodium falciparum NF54 asexual blood stage assessed as reduction in parasite growth after 72 hrs by LDH assay; type: organism-based; conditions: in vivo
[20] = target: Voltage-gated inwardly rectifying potassium channel KCNH2 (Homo sapiens, UniProt Q12809); experiment: Inhibition of human ERG by patch clamp method
[21] = Tmax in Balb/C mouse at 20 mg/kg, po by LC-MS/MS analysis; type: ADME, organism-based; conditions: in vivo; summary of the method: as §2
Plasmodium falciparum [22] = experiment: Antiplasmodial activity against early stage (I to III) Plasmodium falciparum NF54 gametocytes incubated for 48 hrs under hypoxia condition by luciferase reporter gene assay; type: functional, organism-based; conditions: NF54, 48 h
[23] = AUC (0 to t) in Balb/C mouse at 20 mg/kg, po by LC-MS/MS analysis; type: ADME, organism-based; set-up: dose 20 mg/kg; conditions: in vivo; summary of the method: as §1
[24] = Oral bioavailability in Balb/C mouse at 20 mg/kg by LC-MS/MS analysis; type: ADME, organism-based; conditions: in vivo; summary of the method: as §2
[25] = Selectivity index, ratio of CC50 for cytotoxicity against CHO cells assessed as reduction in cell viability to IC50 for antiplasmodial activity against multidrug-sensitive Plasmodium falciparum NF54 assessed as reduction in parasite growth; type: toxicity, cell-based; conditions: hamster, read-out: Ratio CC50/IC50
[26] = Cmax in Balb/C mouse at 20 mg/kg, po by LC-MS/MS analysis; type: ADME, organism-based; set-up: route oral, dose 20 mg/kg; conditions: in vivo; summary of the method: as §1
[27] = Intrinsic clearance in Balb/c mouse at 20 mg/kg, po by LC-MS/MS analysis; type: ADME, organism-based; conditions: in vivo
[28] = Oral bioavailability in Balb/C mouse at 10 mg/kg by LC-MS/MS analysis; type: ADME, organism-based; conditions: in vivo; summary of the method: as §2
[29] = AUC (0 to t) in Balb/C mouse at 10 mg/kg, po by LC-MS/MS analysis; type: ADME, organism-based; set-up: dose 10 mg/kg; conditions: in vivo; summary of the method: as §1
[30] = Cmax in Balb/C mouse at 10 mg/kg, po by LC-MS/MS analysis; type: ADME, organism-based; set-up: route oral, dose 10 mg/kg; conditions: in vivo; summary of the method: as §1
[31] = Tmax in Balb/C mouse at 10 mg/kg, po by LC-MS/MS analysis; type: ADME, organism-based; conditions: in vivo; summary of the method: as §2
[32] = Terminal half life in Balb/C mouse at 10 mg/kg, po by LC-MS/MS analysis; type: ADME, organism-based; conditions: in vivo, read-out: beta t1/2 (converted); summary of the method: as §2
[33] = Ratio of unbound average drug concentration in Balb/c mouse at 10 mg/kg, po measured at 24 hrs to IC50 for antiplasmodial activity against multidrug-sensitive Plasmodium falciparum NF54 asexual blood stage assessed as reduction in parasite growth after 72 hrs by LDH assay; type: organism-based; conditions: in vivo

Sequence of Voltage-gated inwardly rectifying potassium channel KCNH2 (Q12809 whole entry): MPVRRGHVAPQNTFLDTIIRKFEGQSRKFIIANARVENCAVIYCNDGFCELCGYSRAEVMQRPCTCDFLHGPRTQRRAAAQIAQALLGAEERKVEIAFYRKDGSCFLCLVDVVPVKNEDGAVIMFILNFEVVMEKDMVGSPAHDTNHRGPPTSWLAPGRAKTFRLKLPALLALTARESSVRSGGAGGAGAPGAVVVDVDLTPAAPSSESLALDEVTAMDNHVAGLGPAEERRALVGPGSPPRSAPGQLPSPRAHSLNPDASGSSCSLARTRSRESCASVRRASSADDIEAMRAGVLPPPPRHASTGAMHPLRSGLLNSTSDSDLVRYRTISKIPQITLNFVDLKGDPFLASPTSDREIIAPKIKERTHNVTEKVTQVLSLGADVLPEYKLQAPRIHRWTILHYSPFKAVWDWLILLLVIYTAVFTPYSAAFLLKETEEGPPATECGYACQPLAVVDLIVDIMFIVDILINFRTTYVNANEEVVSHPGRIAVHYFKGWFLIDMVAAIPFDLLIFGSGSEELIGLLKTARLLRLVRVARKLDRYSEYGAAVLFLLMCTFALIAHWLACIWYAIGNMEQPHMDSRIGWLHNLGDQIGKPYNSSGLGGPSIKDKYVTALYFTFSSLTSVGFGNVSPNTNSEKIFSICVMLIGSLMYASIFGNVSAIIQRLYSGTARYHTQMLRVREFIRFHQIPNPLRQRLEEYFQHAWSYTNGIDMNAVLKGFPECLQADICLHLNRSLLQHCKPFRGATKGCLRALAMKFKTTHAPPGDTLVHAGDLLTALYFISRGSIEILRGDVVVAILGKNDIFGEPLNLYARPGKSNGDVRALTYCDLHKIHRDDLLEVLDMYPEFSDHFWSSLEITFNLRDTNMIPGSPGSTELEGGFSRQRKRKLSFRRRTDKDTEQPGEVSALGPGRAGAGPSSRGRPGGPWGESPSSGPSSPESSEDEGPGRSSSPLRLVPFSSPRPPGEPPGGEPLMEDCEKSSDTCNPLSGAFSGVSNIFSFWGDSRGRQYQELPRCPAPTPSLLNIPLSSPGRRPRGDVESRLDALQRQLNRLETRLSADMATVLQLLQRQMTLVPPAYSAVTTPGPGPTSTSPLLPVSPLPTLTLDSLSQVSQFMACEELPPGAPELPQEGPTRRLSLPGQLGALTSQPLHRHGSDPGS

SMILES | IC50 (Plasmodium falciparum [1]) | AUCt [2] | solubility thermodynamic at 20 h [3] | Vd [7] | clearance [8] | Cmax [9] | half-life [11] | IC50 (Plasmodium falciparum [12]) | half-life [16] | CC50 (CHO) | Ratio [19] | Tmax [21] | AUCt [23] | bioavailability [24] | selectivity ratio [25] | Cmax [26] | other results
CN1CCN(c2nccc3nc(-c4ccc(F)c(F)c4)[nH]c23)CC1 | 500 nM | 3.58 µM·h | 130 µM (≈ 42.8 µg/mL) | 9 L/kg | 27.3 mL/min/kg | 1000 nM | 5.9 h | 240 nM |  |  |  |  |  |  |  |  | AUCt [4]: 3.25 µM·h; Cmax [5]: 1100 nM; half-life [6]: 5.4 h; Tmax [10]: 0.7 h; Ratio [13]: 0.1; bioavailability [14]: 36%
CS(=O)(=O)c1ccc(-c2cnc(N)c(-c3ccc(C(F)(F)F)nc3)c2)cc1 [MMV-048] |  |  |  |  |  |  |  |  |  |  |  |  |  |  |  |  | AUC [15]: 465 µM·h
Fc1ccc(-c2nc3c(N4CCC(CN5CCOCC5)CC4)nccc3[nH]2)cc1F | 120 nM | 4.17 µM·h | 85 µM (≈ 35.1 µg/mL) | 20 L/kg | 19.6 mL/min/kg | 300 nM | 25.8 h | 51 nM | 13.5 h | 35000 nM | 4.6 | 0.7 h | 34.6 µM·h | 83% | 690 | 3700 nM | Ratio IC50 [17]: <=6; IC50 (Plasmodium berghei): 290 nM; inhibition at 5 µM (Plasmodium falciparum [18]): 0%; IC50 [20]: ≤ 3000 nM; IC50 (Plasmodium falciparum [22]): 1300 nM
CN1CCC(N2CCN(c3nccc4[nH]c(-c5ccc(F)c(F)c5)nc34)CC2)CC1 | 260 nM | 6.77 µM·h | 200 µM (≈ 82.5 µg/mL) | 4.3 L/kg | 11.4 mL/min/kg | 1700 nM | 8.2 h | 71 nM | 10.8 h | 33000 nM | 0.9 | 2.3 h | 6.63 µM·h | 11% | 460 | 1100 nM | CL [27]: 54 mL/min/kg
CN1CCN(CC2CCN(c3cncc4[nH]c(-c5cc(F)cc(F)c5)nc34)CC2)CC1 | 330 nM | 0.967 µM·h | 125 µM (≈ 53.3 µg/mL) | 51 L/kg | 71.8 mL/min/kg | 100 nM | 6.9 h | 130 nM |  | 46000 nM |  |  |  |  |  |  | bioavailability [28]: 73%; AUCt [29]: 3.57 µM·h; Cmax [30]: 400 nM; Tmax [31]: 3.5 h; half-life [32]: 4.9 h; Ratio [33]: 0.3

Reference: ChEMBL document CHEMBL4699593, “Identification of 2,4-Disubstituted Imidazopyridines as Hemozoin Formation Inhibitors with Fast-Killing Kinetics and In Vivo Efficacy in the Plasmodium falciparum NSG Mouse Model” (J Med Chem, 2020)
